The source made the active and inactive calls. The rule behind the calls is not given here.
Tests used:
Format in all cases: cell-based
[1] = target: T1, Protein cereblon/von Hippel-Lindau disease tumor suppressor (Homo sapiens, UniProt P40337+Q96SW2); test: Protac activity at VHL/CRBN in human HeLa cells assessed as pVHL19 protein abundance at 100 nM after 4 hrs by Western blot analysis relative to DMSO
In short: (§1)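 HeLa cells (5 × 10⁵, DMEM + 10% FBS, 37 °C, 5% CO₂, ≤30 passages) seeded overnight, then treated 4 h with compound at single or graded concentrations (0.1% v/v DMSO final). RIPA lysates equalised by Bradford; SDS-PAGE and anti-CRBN/anti-VHL immunoblots; bands normalised to β-tubulin and expressed as % of mean DMSO vehicle. DC₅₀ from fit of band intensity versus log[concentration].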
Target sequence in this assay (P40337 whole entry, looked up): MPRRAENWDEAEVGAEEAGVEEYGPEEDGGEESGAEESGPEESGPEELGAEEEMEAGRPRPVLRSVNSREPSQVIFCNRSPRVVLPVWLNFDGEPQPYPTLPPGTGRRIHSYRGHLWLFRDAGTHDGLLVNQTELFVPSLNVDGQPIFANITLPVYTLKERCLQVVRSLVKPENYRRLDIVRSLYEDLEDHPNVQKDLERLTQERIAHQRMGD
Target sequence in this assay (Q96SW2 whole entry, looked up): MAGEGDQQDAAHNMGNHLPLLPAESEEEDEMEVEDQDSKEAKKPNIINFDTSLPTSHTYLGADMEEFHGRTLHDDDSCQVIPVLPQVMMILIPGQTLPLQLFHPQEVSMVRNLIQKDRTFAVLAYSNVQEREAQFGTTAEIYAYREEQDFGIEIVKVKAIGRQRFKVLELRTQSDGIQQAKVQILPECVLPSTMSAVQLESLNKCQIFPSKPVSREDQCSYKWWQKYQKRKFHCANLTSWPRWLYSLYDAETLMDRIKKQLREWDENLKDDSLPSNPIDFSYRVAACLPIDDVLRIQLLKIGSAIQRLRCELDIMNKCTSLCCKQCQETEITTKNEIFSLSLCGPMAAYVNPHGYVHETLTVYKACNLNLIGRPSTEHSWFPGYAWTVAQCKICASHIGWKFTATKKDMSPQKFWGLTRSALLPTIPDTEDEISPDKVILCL

[2] = target: T1, Protein cereblon/von Hippel-Lindau disease tumor suppressor; test: Protac activity at VHL/CRBN in human HeLa cells assessed as reduction in CRBN protein level at 10 nM after 4 hrs by Western blot analysis
In short: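 HeLa cells (ATCC; DMEM, 10% FBS, pen/strep, L-glutamine; 37 °C, 5% CO2; ≤30 passages; mycoplasma-tested) are seeded at 5 × 10⁵ per well overnight, then treated for 4 h with 0.1% v/v DMSO final. Lysis is in RIPA with protease inhibitors and benzonase, and equal protein (Bradford) is loaded. CRBN is immunoblotted, normalized to β-tubulin and expressed as % of mean DMSO vehicle.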
Target sequence in this assay (P40337 whole entry, looked up): as the sequence (P40337 whole entry, looked up) above
Target sequence in this assay (Q96SW2 whole entry, looked up): as the sequence (Q96SW2 whole entry, looked up) above

[3] = target: T1, Protein cereblon/von Hippel-Lindau disease tumor suppressor; test: Protac activity at VHL/CRBN in human HeLa cells assessed as induction of CRBN degradation after 4 hrs by Western blot analysis; in short: as §1
Target sequence in this assay (P40337 whole entry): as the sequence (P40337 whole entry, looked up) above
Target sequence in this assay (Q96SW2 whole entry): as the sequence (Q96SW2 whole entry, looked up) above

[4] = target: T1, Protein cereblon/von Hippel-Lindau disease tumor suppressor; test: Protac activity at VHL/CRBN in HEK293 cells assessed as CRBN protein abundance at 1 uM after 8 hrs by Western blot analysis relative to DMSO
In short: (§2)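 HEK293 cells (DMEM, 10% FBS, penicillin/streptomycin, L-glutamine; 37 °C, 5% CO2; ≤30 passages) seeded at 1 × 10⁶ per well overnight, then treated with compound at 0.1% v/v final DMSO. Cells were lysed in RIPA with protease inhibitors and benzonase, then clarified. Equal Bradford-quantified protein was immunoblotted for CRBN/VHL. Bands were normalised to β-tubulin and expressed as % of mean 0.1% DMSO vehicle.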
Target sequence in this assay (P40337 whole entry, looked up): as the sequence (P40337 whole entry, looked up) above
Target sequence in this assay (Q96SW2 whole entry, looked up): as the sequence (Q96SW2 whole entry, looked up) above

[5] = target: T1, Protein cereblon/von Hippel-Lindau disease tumor suppressor; test: Protac activity at VHL/CRBN in HEK293 cells assessed as CRBN protein abundance at 1 uM after 4 hrs by Western blot analysis relative to DMSO; in short: as §2
Target sequence in this assay (P40337 whole entry, looked up): as the sequence (P40337 whole entry, looked up) above
Target sequence in this assay (Q96SW2 whole entry, looked up): as the sequence (Q96SW2 whole entry, looked up) above

[6] = target: T1, Protein cereblon/von Hippel-Lindau disease tumor suppressor; test: Protac activity at VHL/CRBN in human HeLa cells assessed as induction of VHL degradation at 1 uM after 1 to 24 hrs by Western blot analysis; settings: time hrs 1-24
In short: (§3)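 HeLa cells seeded overnight, then exposed to 1 µM compound (0.1% v/v DMSO final) over a time course. Cells were DPBS-washed and RIPA-lysed with protease inhibitors and benzonase; equal protein was loaded. Immunoblots for CRBN and VHL isoforms were quantified against β-tubulin and reported relative to the averaged 0.1% DMSO vehicle.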
Target sequence in this assay (P40337 whole entry, looked up): as the sequence (P40337 whole entry, looked up) above
Target sequence in this assay (Q96SW2 whole entry, looked up): as the sequence (Q96SW2 whole entry, looked up) above

[7] = target: T1, Protein cereblon/von Hippel-Lindau disease tumor suppressor; test: Protac activity at VHL/CRBN in human HeLa cells assessed as pVHL19 protein abundance at 1 uM after 12 hrs by Western blot analysis relative to DMSO; in short: as §3
Target sequence in this assay (P40337 whole entry, looked up): as the sequence (P40337 whole entry, looked up) above
Target sequence in this assay (Q96SW2 whole entry, looked up): as the sequence (Q96SW2 whole entry, looked up) above

[8] = target: T1, Protein cereblon/von Hippel-Lindau disease tumor suppressor; test: Protac activity at VHL/CRBN in human HeLa cells assessed as pVHL19 protein abundance at 1 uM after 1 hr by Western blot analysis relative to DMSO; in short: as §3
[9] = target: T1, Protein cereblon/von Hippel-Lindau disease tumor suppressor; test: Protac activity at VHL/CRBN in human HeLa cells assessed as pVHL30 protein abundance at 50 nM after 4 hrs by Western blot analysis relative to DMSO; in short: as §1
[10] = target: T1, Protein cereblon/von Hippel-Lindau disease tumor suppressor; test: Protac activity at VHL/CRBN in human HeLa cells assessed as pVHL30 protein abundance at 5000 nM after 4 hrs by Western blot analysis relative to DMSO; in short: as §1
[11] = target: T1, Protein cereblon/von Hippel-Lindau disease tumor suppressor; test: Protac activity at VHL/CRBN in HEK293 cells assessed as induction of VHL degradation at 1 uM after 1 to 24 hrs by Western blot analysis; settings: time hrs 1-24
[12] = target: T1, Protein cereblon/von Hippel-Lindau disease tumor suppressor; test: Protac activity at VHL/CRBN in human HeLa cells assessed as pVHL30 protein abundance at 100 nM after 4 hrs by Western blot analysis relative to DMSO; in short: as §1
[13] = target: T1, Protein cereblon/von Hippel-Lindau disease tumor suppressor; test: Protac activity at VHL/CRBN in human HeLa cells assessed as pVHL30 protein abundance at 10 nM after 4 hrs by Western blot analysis relative to DMSO; in short: as §1
[14] = target: T1, Protein cereblon/von Hippel-Lindau disease tumor suppressor; test: Protac activity at VHL/CRBN in human HeLa cells assessed as pVHL30 protein abundance at 1 uM after 24 hrs by Western blot analysis relative to DMSO; in short: as §3
[15] = target: T1, Protein cereblon/von Hippel-Lindau disease tumor suppressor; test: Protac activity at VHL/CRBN in human HeLa cells assessed as pVHL19 protein abundance at 5 nM after 4 hrs by Western blot analysis relative to DMSO; in short: as §1
[16] = target: T1, Protein cereblon/von Hippel-Lindau disease tumor suppressor; test: Protac activity at VHL/CRBN in HEK293 cells assessed as CRBN protein abundance at 1 uM after 24 hrs by Western blot analysis relative to DMSO; in short: as §2
[17] = target: T1, Protein cereblon/von Hippel-Lindau disease tumor suppressor; test: Protac activity at VHL/CRBN in human HeLa cells assessed as induction of VHL degradation at 1 uM after 4 hrs by Western blot analysis; in short: as §1
[18] = target: T1, Protein cereblon/von Hippel-Lindau disease tumor suppressor; test: Protac activity at VHL/CRBN in human HeLa cells assessed as CRBN protein abundance at 1 uM after 2 hrs by Western blot analysis relative to DMSO; in short: as §3
[19] = target: T1, Protein cereblon/von Hippel-Lindau disease tumor suppressor; test: Protac activity at VHL/CRBN in HEK293 cells assessed as pVHL30 protein abundance at 10000 nM after 4 hrs by Western blot analysis relative to DMSO; in short: as §2
[20] = target: T1, Protein cereblon/von Hippel-Lindau disease tumor suppressor; test: Protac activity at VHL/CRBN in human HeLa cells assessed as CRBN protein abundance at 1 uM after 1 hr by Western blot analysis relative to DMSO
In short: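 HeLa cells (DMEM, 10% FBS, penicillin/streptomycin, L-glutamine; 37 °C, 5% CO2) seeded at 5 × 10⁵ per well overnight, then treated in 0.1% v/v final DMSO. Cells were lysed in RIPA with protease inhibitors and benzonase, and equal protein was run on SDS-PAGE/nitrocellulose blots probed with anti-CRBN. Bands were normalised to β-tubulin and expressed relative to mean 0.1% DMSO vehicle.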

[21] = target: T1, Protein cereblon/von Hippel-Lindau disease tumor suppressor; test: Protac activity at VHL/CRBN in HEK293 cells assessed as pVHL30 protein abundance at 5000 nM after 4 hrs by Western blot analysis relative to DMSO; in short: as §2
[22] = target: T1, Protein cereblon/von Hippel-Lindau disease tumor suppressor; test: Protac activity at VHL/CRBN in human HeLa cells assessed as CRBN protein abundance at 1 uM after 24 hrs by Western blot analysis relative to DMSO; in short: as §3
[23] = target: T1, Protein cereblon/von Hippel-Lindau disease tumor suppressor; test: Protac activity at VHL/CRBN in HEK293 cells assessed as pVHL19 protein abundance at 5 nM after 4 hrs by Western blot analysis relative to DMSO; in short: as §2
[24] = target: T1, Protein cereblon/von Hippel-Lindau disease tumor suppressor; test: Protac activity at VHL/CRBN in HEK293 cells assessed as pVHL30 protein abundance at 1 uM after 24 hrs by Western blot analysis relative to DMSO; in short: as §2
[25] = target: T1, Protein cereblon/von Hippel-Lindau disease tumor suppressor; test: Protac activity at VHL/CRBN in HEK293 cells assessed as pVHL19 protein abundance at 1 uM after 24 hrs by Western blot analysis relative to DMSO; in short: as §2
[26] = target: T1, Protein cereblon/von Hippel-Lindau disease tumor suppressor; test: Protac activity at VHL/CRBN in human HeLa cells assessed as pVHL19 protein abundance at 1 uM after 4 hrs by Western blot analysis relative to DMSO; in short: as §3

Activity [1]: 108%
Activity [2]: inactive
DC50 [3]: 200 nM
Activity [4]: 2%
Activity [5]: 6%
Activity [6]: inactive
Activity [7]: 93%
Activity [8]: 100%
Activity [9]: 79%
Activity [10]: 143%
Activity [11]: inactive
Activity [12]: 101%
Activity [13]: 64%
Activity [14]: 97%
Activity [15]: 87%
Activity [16]: 6%
Activity [17]: inactive
Activity [18]: 27%
Activity [19]: 128%
Activity [20]: 57%
Activity [21]: 124%
Activity [22]: 13%
Activity [23]: 108%
Activity [24]: 101%
Activity [25]: 101%
Activity [26]: 100%
Structure (SMILES): Cc1ncsc1-c1ccc(CNC(=O)[C@@H]2C[C@@H](O)CN2C(=O)[C@@H](NC(=O)COCCCCCOCCOCCCCCOCC(=O)NCCNc2cccc3c2C(=O)N(C2CCC(=O)NC2=O)C3=O)C(C)(C)C)cc1 (stereo partly specified)

Source: ChEMBL document CHEMBL4665633, “Cereblon versus VHL: Hijacking E3 ligases against each other using PROTACs” (Bioorg Med Chem, 2019)
